Results as given in article PMC11982377 (Communications Biology, 2025).
“Also recorded” adds a separate entry of the source.

Assays:
[1] = molecular target: T1, sfWDS (Spodoptera frugiperda, UniProt A0A2H1VC02); test: In vitro ubiquitination; format: biochemical; conditions: listed as MS67
[2] = molecular target: T1, sfWDS; test: Sf9 cell degradation assay; format: cell-based; conditions: Sf9 cells
In short: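 Sf9 cells in ESF921 medium, split into 1e6-cell aliquots and treated 24 h with test compound or DMSO. For sfWDS, some treatments at 10 μM ± bortezomib 10 μM. Lysed in Tris-SDS, then acetone precipitation, urea reduction/alkylation, Trypsin/LysC digest and MCX cleanup. Stable-isotope peptide standards spiked in; targeted MS. Signal normalised to isotope and total peptide, as % of DMSO. n = 4. Dose-response by 4-parameter fit.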

[3] = test system: Sf9 cells; test: PROTAC cellular permeability and distribution measured by LCMS; format: in vitro ADME, Spodoptera frugiperda; conditions: 10 µM, 24 h
[4] = test system: WDR5; conditions: MV4-11 cells ref 34; cited from earlier work

**Q.** Which “IVQ Y/N (ubiquitination of sfWDS)” value [1] does the source give for `Cc1ncsc1-c1ccc([C@H](C)NC(=O)[C@@H]2C[C@@H](O)CN2C(=O)[C@@H](NC(=O)CNC(=O)c2ccc(F)c(-c3ccc(N4C[C@@H](C)N(C)[C@@H](C)C4)c(NC(=O)c4c[nH]c(=O)cc4C(F)(F)F)c3)c2)C(C)(C)C)cc1` [Compound 12] here?
**A.** polyubiquitination of sfWDS was observed in a dose-dependent manner

**Q.** What about the “degradation of sfWDS in cell” value [2] of the same molecule?
**A.** did not demonstrate in cell degradation

**Q.** What about the “degradation of sfWDS in cell” value ([2]; listed as MS67) of the same molecule?
**A.** failed to prompt degradation of sfWDS; also recorded: did not show degradation in cells

**Q.** What about the “PROTAC in cells (of total PROTAC recovery, cells vs media)” value [3] of the same molecule?
**A.** only detected at very low intracellular levels

**Q.** And the “Dmax, degradation of WDR5” value [4]?
**A.** 94%
